Our source for the Survivors, Increase and Water solubility values is ChEMBL document CHEMBL1124697, “A new family of water-soluble, third generation antitumor platinum complexes” (J Med Chem, 1989).

In series [1] the test system is P388. In words: Percent survivors when compound administered at 25.5 mg/kg against P388 leukemia cells in BDF1 mice. In kind it is functional, organism-based. Conditions: Mus musculus. On the set-up: dose 25.5 mg/kg. The gist of the method:
(§1)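 BDF1 mice inoculated with P388, L1210 or cisplatin-resistant L1210 leukemia. Compound given ip on days 1, 5 and 9 relative to tumor inoculation, and mice observed for 30 days. Median % increase in life span over controls and % survivors are reported at the optimal dose. Activity requires ILS ≥25%. Toxicity is rated when ILS or body weight is reduced by ≥15%.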

Series [2] has as its system Colon 26. The series is described as follows: Percent in life span when compound administered at 6.2 mg/kg against Colon 26 cells in balb/C mice. In kind it is functional, organism-based. Set-up: dose 6.2 mg/kg. As to conditions: Mus musculus. In a few lines:
(§2)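 Colon 26 in Balb/C mice. Test agents given ip on days 1, 5 and 9 relative to tumor inoculation; mice observed 30 days. Median % increase in life span at optimal dose, with % survivors noted; ILS ≥25% over controls required for activity; ILS or body weight reduced ≥15% versus controls rated toxic.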

Series [3] has as its system L1210. In words: Percent survivors when compound administered at 12.5 mg/kg against L1210 leukemia cells in BDF1 mice. In kind it is functional, organism-based. On the set-up: dose 12.5 mg/kg. As to conditions: Mus musculus. The gist of the method: as §1
Series [4] deals with P388. In words: Percent increase in life span when compound administered at 25.5 mg/kg against P388 leukemia cells in BDF1 mice. In kind it is functional, organism-based. As to conditions: Mus musculus. On the set-up: dose 25.5 mg/kg. The gist of the method:
(§3)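 BDF1 mice bearing P388, L1210 or cisplatin-resistant L1210 leukemia; ip dosing on days 1, 5 and 9 relative to tumor inoculation, 30-day observation. Median % ILS over controls at optimal dose plus % survivors; ≥25% ILS counted as active, ≥15% reduction in ILS or body weight over controls rated toxic.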

Series [5] has as its system Colon 26. In words: Percent survivors when compound administered at 6.2 mg/kg against Colon 26 cells in balb/C mice. Format: functional, organism-based. Set-up: dose 6.2 mg/kg. Conditions: Mus musculus. The gist of the method:
(§4)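 Colon 26 tumor in Balb/C mice. Dosing ip on days 1, 5 and 9 after tumor inoculation, with a 30-day observation period. Readouts are median % increase in life span over control mice and % survivors, given at the optimal dose. Activity threshold is ILS ≥25%. A ≥15% drop in ILS or body weight is rated toxic.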

The subject of series [6] is Colon 26. In words: Percent survivors when compound administered at 3.1 mg/kg against Colon 26 cells in balb/C mice. Format: functional, organism-based. Set-up: dose 3.1 mg/kg. As to conditions: Mus musculus. In a few lines:
as §4

The test system of series [7] is Colon 26. In words: Percent in life span when compound administered at 3.1 mg/kg against Colon 26 cells in balb/C mice. Format: functional, organism-based. Set-up: dose 3.1 mg/kg. Conditions: Mus musculus. In a few lines: as §2
For series [8], the system named is B16. The series is described as follows: Percent increase in life span when compound administered at 0.4 mg/kg against B-16 melanoma cells in […] mice. In kind it is functional, organism-based. Set-up: dose 0.4 mg/kg. As to conditions: Mus musculus. The gist of the method: (§5)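 B-16 melanoma in […] mice; compounds given ip daily on days 1–9 relative to tumor inoculation, animals followed 60 days. Read-out median % increase in life span over controls at optimal dose with % survivors; activity threshold ILS ≥25%; ≥15% reduction in ILS or body weight versus controls rated toxic.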

The test system of series [9] is P388. The series is described as follows: Percent increase in life span when compound administered at 6.2 mg/kg against P388 leukemia cells in BDF1 mice. In kind it is functional, organism-based. Set-up: dose 6.2 mg/kg. As to conditions: Mus musculus. In a few lines:
as §3

For series [10], the system named is P388. The series is described as follows: Percent survivors when compound administered at 6.2 mg/kg against P388 leukemia cells in BDF1 mice. Format: functional, organism-based. Set-up: dose 6.2 mg/kg. Conditions: Mus musculus. In a few lines:
as §1

For series [11], the system named is P388. The series is described as follows: Percent increase in life span when compound administered at 12.5 mg/kg against P388 leukemia cells in BDF1 mice. In kind it is functional, organism-based. On the set-up: dose 12.5 mg/kg. As to conditions: Mus musculus. In a few lines:
as §3

For series [12], the system named is P388. In words: Percent survivors when compound administered at 12.5 mg/kg against P388 leukemia cells in BDF1 mice. Set-up: dose 12.5 mg/kg. In kind it is functional, organism-based. Conditions: Mus musculus. In a few lines: as §1
Series [13] concerns L1210. The series is described as follows: Percent increase in life span when compound administered at 50 mg/kg against L1210 cisplatin resistant leukemia cells in BDF1 mice. Set-up: dose 50 mg/kg. As to conditions: Mus musculus. Format: functional, organism-based. In a few lines: as §3
The test system of series [14] is Colon 26. In words: Percent survivors when compound administered at 100 mg/kg againstColon 26 cells in balb/C mice. Format: functional, organism-based. On the set-up: dose 100 mg/kg. Conditions: Mus musculus. The gist of the method:
as §4

The test system of series [15] is B16. In words: Percent increase in life span when compound administered at 12.5 mg/kg against B-16 melanoma cells in […] mice. In kind it is functional. As to conditions: Mus musculus. The gist of the method: (§6)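 Median % increase in life span versus controls and % survivors are recorded at the optimal dose. ILS ≥25% counts as active, and a ≥15% reduction in ILS or body weight counts as toxic.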

Series [16] concerns B16. The series is described as follows: Percent survivors when compound administered at 12.5 mg/kg against B-16 melanoma cells in […] mice. Format: functional. Conditions: Mus musculus. The gist of the method: as §6
Series [17] concerns Colon 26. The series is described as follows: Percent survivors when compound administered at 50 mg/kg againstColon 26 cells in balb/C mice. Format: functional, organism-based. On the set-up: dose 50 mg/kg. Conditions: Mus musculus. The gist of the method:
as §4

The subject of series [18] is L1210. In words: Percent survivors when compound administered at 50 mg/kg against L1210 cisplatin resistant leukemia cells in BDF1 mice. Set-up: dose 50 mg/kg. As to conditions: Mus musculus. In kind it is functional, organism-based. The gist of the method: as §1
In series [19] the test system is B16. In words: Percent survivors when compound administered at 25 mg/kg against B-16 melanoma cells in […] mice. Format: functional, organism-based. As to conditions: Mus musculus. On the set-up: dose 25 mg/kg. The gist of the method: as §6
Series [20] deals with B16. In words: Percent increase in life span when compound administered at 25 mg/kg against B-16 melanoma cells in […] mice. Format: functional, organism-based. Conditions: Mus musculus. Set-up: dose 25 mg/kg. The gist of the method: as §5
Series [21] has as its system L1210. The series is described as follows: Percent survivors when compound administered at 50 mg/kg against L1210 leukemia cells in BDF1 mice. Format: functional, organism-based. Set-up: dose 50 mg/kg. As to conditions: Mus musculus. In a few lines: as §1
Series [22] deals with Colon 26. The series is described as follows: Percent in life span when compound administered at 100 mg/kg againstColon 26 cells in balb/C mice. In kind it is functional, organism-based. Set-up: dose 100 mg/kg. Conditions: Mus musculus. The gist of the method:
as §2

In series [23] the test system is L1210. The series is described as follows: Percent increase in life span when compound administered at 50 mg/kg against L1210 leukemia cells in BDF1 mice. In kind it is functional, organism-based. On the set-up: dose 50 mg/kg. As to conditions: Mus musculus. The gist of the method: as §3
Series [24] in a line: Water solubility was determined. Format: ADME. Conditions: buffer.
Series [25] relates to P388. The series is described as follows: Percent survivors when compound administered at 200 mg/kg against P388 leukemia cells in BDF1 mice. In kind it is functional, organism-based. On the set-up: dose 200 mg/kg. Conditions: Mus musculus. In a few lines: as §1
Series [26] deals with P388. In words: Percent increase in life span when compound administered at 200 mg/kg against P388 leukemia cells in BDF1 mice. As to conditions: Mus musculus. In kind it is functional, organism-based. On the set-up: dose 200 mg/kg.

Where “and” joins values, the source holds several entries; their conditions need not be identical. Identical values can stand only once.

On to “Platinum:8,8-Dichloro-1,3-dioxa-7,9-diaza-spiro[4.5]decane”, for which the Survivors in series [1], in [3] and in series [5] was 0% throughout. For the same substance, the Increase turned out to be 50% in series [2] and 160% in series [4].

Take “Platinum:9,9-Dichloro-2,4-dioxa-8,10-diaza-spiro[5.5]undecane”: the Survivors in series [6] was 0%; in series [10] it was 3%. For the same substance, the Increase was found to be 41% in series [7], 27% in series [8] and 173% in series [9].

Consider “Platinum:9,9-Dichloro-3-methyl-2,4-dioxa-8,10-diaza-spiro[5.5]undecane”, for which the Increase in series [11] was found to be 136%. The substance also returned a Survivors in series [12] of 1%.

Turning to “Platinum:Formic acid 9-formyloxy-2,4-dioxa-8,10-diaza-spiro[5.5]undec-9-yl ester”, the Increase in series [13] is 168%; in series [15], 61%; in series [20], 64% and 84%; in [22], 127%; in [23], 172%. Also, the Survivors in [14] was 3%; in series [16], 3%; in series [17], 0%; in [18], 33%; in series [19] it was 0%; in series [21], 50%.

In series [24], “Platinum:Formic acid 9-formyloxy-3-methyl-2,4-dioxa-8,10-diaza-spiro[5.5]undec-9-yl ester [listing 1 of 2 here]” returned a Water solubility of 100 mg/mL.

“Platinum:Formic acid 9-formyloxy-3-methyl-2,4-dioxa-8,10-diaza-spiro[5.5]undec-9-yl ester [listing 2 of 2 here]”: the Survivors amounted to 5% in [25] and 0% in series [19]. For the same substance, the Increase in series [26] was 173%; in series [20], 62%.
